Screens (PubChem)
The list is not random: actives were taken first. Their share in the collection is about 3.7%.
KCNK3 inh: human KCNK3 channel inhibition, primary screen | 0.84% of 340,000 active | O14649 | B-score at 10 µM | CHO-KCNK3 thallium flux, FluxOR fluorescence; stronger effect = lower value;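 active means B-score under library mean minus 4 SD, starting fluorescence ratio at most library mean plus 5 SD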;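 further: more negative B-score means stronger inhibition of thallium flux through KCNK3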
KCNQ1 inh: human KCNQ1 channel inhibition. P51787. CHO-K1 KCNQ1, FluxOR thallium flux fluorescence; stronger effect = higher value. B-score at 10 µM. 1.3% of 310,000 active;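 active means compounds whose thallium flux B-score, printed positive for inhibition, exceeds three library SD while starting fluorescence stays within three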;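 further: channel opened by potassium depolarization with thallium stimulus after 20 min compound exposure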
KCNK9 block: inhibitors of human KCNK9 two-pore domain potassium channel; B-score at 10 µM; 1.2% of 310,000 active; HEK293 KCNK9, FluxOR thallium flux fluorescence; stronger effect = lower value; Q9NPC2;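 active means ratio B-score over 3 SD below the library mean, with starting fluorescence within 5 SD of its mean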;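 further: negative B-score means less thallium flux so channel inhibition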
KCNQ1 pot: human KCNQ1 channel potentiation or activation. B-score at 10 µM. CHO-K1 KCNQ1, thallium flux FluxOR fluorescence; stronger effect = higher value. 0.35% of 310,000 active. AID 2648. P51787;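 active means fluorescence ratio B-score, a plate-corrected score, at least three library SD, with initial intensity B-score within 5 SD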
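Medium – assay buffer, equal DMSO in all wells · Material – CHO-K1 cell line with stable KCNQ1 potassium channel expression · Signal – kinetic FluxOR thallium fluorescence, 10-s 1-Hz baseline, 110-s post-stimulus read · Compound – single concentration per compound, DMSO matched to controls · Schedule – 37 °C overnight plating, 90-min dark dye load, 20-min compound pretreatment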
hERG protect: shields human hERG channel from block by proarrhythmic agents; Q12809; CHO-hERG, FluxOR thallium flux, dofetilide IC70 present; activation (rescue from dofetilide block), less the hit threshold, % at 10 µM; 0.51% of 310,000 active; AID 1511;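 active means activation above the mean of controls blocked by dofetilide plus 5 SD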;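 further: thallium influx through hERG after potassium depolarization seen as dye fluorescence rise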
Kir21 inh: blocks the mouse Kir2.1 inward-rectifier potassium channel. HEK293-Kir2.1, FluxOR thallium flux fluorescence; stronger effect = lower value. B-score at 10 µM. 0.85% of 310,000 active;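 active means fluorescence ratio B-score at or below minus 3 SD of library scores, with starting-brightness B-score within 2 SD, cut at about -4.2 in these data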;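 further: channel flux triggered by added potassium and thallium sulfate stimulus; B-score of peak minus minimum fluorescence over baseline after thallium stimulus; more negative B-score means stronger Kir2.1 block with less thallium influx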
Target sequence (P35561 whole entry, looked up): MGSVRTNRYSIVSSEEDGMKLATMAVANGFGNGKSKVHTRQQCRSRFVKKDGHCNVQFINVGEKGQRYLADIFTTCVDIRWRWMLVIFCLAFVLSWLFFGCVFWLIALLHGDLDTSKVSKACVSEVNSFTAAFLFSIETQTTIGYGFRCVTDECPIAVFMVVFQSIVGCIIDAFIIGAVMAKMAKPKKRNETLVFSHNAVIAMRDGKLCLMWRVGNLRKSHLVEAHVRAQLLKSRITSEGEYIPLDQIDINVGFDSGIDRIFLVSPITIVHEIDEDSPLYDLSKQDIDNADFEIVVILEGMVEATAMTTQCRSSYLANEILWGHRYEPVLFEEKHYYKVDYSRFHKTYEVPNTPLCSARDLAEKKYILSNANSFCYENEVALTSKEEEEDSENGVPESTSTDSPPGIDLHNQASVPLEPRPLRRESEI
KCNK9 block conf: confirmation of human KCNK9 potassium channel inhibitors | shares compounds with KCNK9 block | HEK293 KCNK9 cells, FluxOR thallium flux fluorescence | inhibition, % at 10 µM | 43% of 4,900 active | AID 492992;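 active means thallium signal inhibited by more than 5 SD of the compound-free buffer control wells, on both duplicate plates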;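 further: 0% = assay buffer control wells without compound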
Kir21 sel: tests whether KCNK9 modulators also affect mouse Kir2.1; 4% of 4,900 active; shares compounds with KCNK9 block; Kir2.1 cells, FluxOR thallium flux fluorescence; inhibition, % at 10 µM;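 active means thallium signal drop more than 5 SD beyond the mean of the no-compound control wells, seen in both duplicate plates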;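 further: signal is fluorescence rise after thallium addition divided by baseline fluorescence; plate controls were assay buffer only for no effect and full block by chlorpromazine control for full effect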
KCNK9 uninduced: non-induced cell nonspecific activity of KCNK9 modulators; 40% of 4,900 active; shares compounds with KCNK9 block; inhibition, % at 10 µM; AID 492997; non-induced KCNK9-HEK293, FluxOR thallium flux;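 active means thallium signal drop beyond 5 SD of the untreated control mean, on both duplicate plates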;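 further: plate controls were buffer only IC0 wells for no effect and SID17386958 at its maximal inhibitory level for full effect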
* = called active by the depositor; i = inactive; nt = no result shown.

SMILES	KCNK3 inh	KCNQ1 inh	KCNK9 block	KCNQ1 pot	hERG protect	Kir21 inh	KCNK9 block conf	Kir21 sel	KCNK9 uninduced
Cc1ccc(C2=NN(S(=O)(=O)c3ccccc3)C(c3ccco3)C2)cc1 (centres undefined)	i	nt	nt	nt	nt	nt	nt	nt	nt
Cn1c(SCC(=O)Nc2ccc(C(=O)O)cc2)nc2scc(-c3ccccc3Cl)c2c1=O	i	nt	nt	nt	nt	nt	nt	nt	nt
COc1ccc(C(=O)Oc2ccc3ccc(=O)oc3c2)cc1	i	i	-13*	i	-3	1.1	64%*	i	27%*
CCCCN(Cc1ccccc1)S(=O)(=O)c1cc(Br)cc2c1N(C(C)=O)C(C)C2 (centres undefined)	i	i	-15*	i	-16	-0.08	i	i	54%*
Cn1c(Sc2ccc(Cl)cc2)c(C=O)c2ccccc21	i	7*	-8.2*	i	-7	-0.36	57%*	i	46%*
O=C(Nc1ccc(CN2CCCCC2)cc1)c1cc(Br)ccc1Cl	i	i	-8.5*	i	-6	-1.1	30%*	i	37%*
COCCCNC(=O)CSc1nc2ccccc2c(=O)n1CCCN1CCCCC1	i	i	i	i	-1	-1.5	nt	nt	nt
C/C(=N\Nc1nc2ccccc2s1)c1ccc(Br)s1	i	i	i	10*	2	1.1	i	i	i
CC(C)(C)C1COc2ccccc2N1C(=O)c1cccc(Cl)c1 (centres undefined)	i	i	i	i	-3	-0.73	nt	nt	nt
COC(=O)c1ccccc1NC(=S)NC(=O)COc1ccccc1Cl	i	i	i	i	-12	-0.44	nt	nt	nt
CN(C)c1cc(N/N=C\c2ccccc2)nc(N(C)C)n1	i	i	i	i	-17	-0.27	nt	nt	nt
Cc1cnc(C(=O)NC2CC(C)(C)Cc3c2cnn3-c2cccc(F)c2)cn1 (centres undefined)	i	i	i	i	-8	-0.21	nt	nt	nt
CCCc1cnc(N2CCN(C(=O)c3c(-c4ccccc4)noc3C)CC2)nc1	i	i	i	i	-6	-1.1	nt	nt	nt
CCOC(=O)c1c(N)sc(C(O)(C(F)(F)F)C(F)(F)F)c1-c1ccc(F)cc1	-12*	i	-9.3*	i	-39	-0.47	54%*	i	39%*
CCCCCCCCCCOC(=O)Cn1c(COc2ccc(Cl)cc2)[n+](C)c2ccccc21	i	i	-10*	i	-22	-8.9	72%*	50%*	i
O=C(Nc1cccc(C(=O)O)c1)/C(=C\c1ccc(F)cc1)NC(=O)c1ccco1	i	i	i	i	-4	0.23	nt	nt	nt
c1ccc(COCCN2CCN(CCOCc3ccccc3)CC2)cc1	i	i	i	i	-9	1.9	nt	nt	nt
CCOC(=O)c1[nH]c(C)c(/C(O)=C2\C(=O)C(=O)N(CCCN3CCOCC3)C2c2cccs2)c1C (centres undefined)	i	i	i	i	-9	2.7	nt	nt	nt
CCOn1c(=O)c(-c2cccs2)[n+]([O-])c2ccccc21	i	i	i	i	-4	-1.9	nt	nt	nt
O=C(NCc1cccc(Cl)c1)c1ccc(CS(=O)Cc2ccccc2Cl)o1 (centres undefined)	i	i	i	i	-4	-0.34	nt	nt	nt
C#CCN(C(=O)c1cc(COc2cccc(C(F)(F)F)c2)on1)C1CCCCC1	i	i	i	i	-11	-0.31	nt	nt	nt
NS(=O)(=O)c1ccc(CCNCC(=O)NCc2ccccc2Cl)cc1	i	i	i	i	-6	-0.1	nt	nt	nt
CN(C)C(CNC(=O)CNC(=O)Cc1cccc2ccccc12)c1ccccc1 (centres undefined)	i	i	i	i	-6	-0.57	nt	nt	nt
O=S(=O)(c1ccccc1Oc1ccc(Cl)cc1Cl)N1CCCCC1	i	i	-9.9*	i	-8	0.49	45%*	i	i
O=C(CCc1ccc(Oc2cc([N+](=O)[O-])cc([N+](=O)[O-])c2)cc1)N1CCCCCC1	i	i	-10*	i	-7	0.02	46%*	i	i
SMILES	KCNK3 inh	KCNQ1 inh	KCNK9 block	KCNQ1 pot	hERG protect	Kir21 inh	KCNK9 block conf	Kir21 sel	KCNK9 uninduced
CCOC(=O)N1CCN(S(=O)(=O)c2ccc3c4c(cccc24)C(=O)N3)CC1	i	i	i	i	-9	0.47	nt	nt	nt
c1ccc(Cn2nnc(CNc3ccccc3)c2-c2c(CNc3ccccc3)nnn2Cc2ccccc2)cc1	i	i	-17*	i	-7	0.98	64%*	i	36%*
Cc1ccc(NC(=S)NNC(=O)C2CC2c2ccc(C)cc2)cc1 (centres undefined)	i	i	i	i	-6	-1.2	nt	nt	nt
CC(=O)N(CCC(c1ccco1)C(C)C)Cc1ccc(Cl)cc1 (centres undefined)	i	i	-9.3*	i	-9	-3.2	40%*	33%*	46%*
COc1ccc(Cl)cc1Nc1nc(-c2sc(NC(=O)C(C)(C)C)nc2C)cs1	i	i	i	i	-5	0.79	nt	nt	nt
Cc1nn(CCC(=O)O)c2nc(-c3cccnc3)cc(C(F)(F)F)c12	i	i	i	i	-1	-0.91	nt	nt	nt
Cc1csc2nc(CSc3nc4ccccc4o3)c(Br)n12	i	i	-12*	i	-3	-0.17	i	i	46%*
CCCc1[nH]nc2c1C1(CCN(C(=O)OCc3ccccc3)CC1)C(C#N)=C(N)O2	i	i	-9.7*	i	-9	-0.44	32%*	i	i
O=C(NCc1ccccc1)C1=C[C@H](c2ccc(Br)cc2)C[C@H](OCc2ccc(CO)cc2)O1	i	i	i	i	-11	0.01	i	i	i
Cc1ccc(SCCC(=O)NCCSCc2ccccc2C)cc1	i	i	i	i	-8	1.8	i	i	i
Cc1ccccc1-c1ocnc1C(=O)Nc1ccccc1NC(=O)c1ccccn1	i	i	-8.7*	i	-13	-1.4	38%*	i	i
